According to publication PMC5715471 (ACS chemical neuroscience, 2017):
pKi: −log10 of the molar value.

Columns and labels:
PBR = PBR (Rattus norvegicus, UniProt P16257); assay: PDSP radioligand binding, PBR; conditions: 10 μM
Alpha1d = Alpha1d (Homo sapiens, UniProt P25100); assay: PDSP radioligand binding, Alpha1d; conditions: 10 μM
5HT2B = 5HT2B (Homo sapiens, UniProt P41595); assay: PDSP radioligand binding, 5HT2B; conditions: 10 μM
A4B4 = A4B4 (Rattus norvegicus, UniProt P09483+P12392); assay: PDSP radioligand binding, A4B4; conditions: 10 μM
D4 = D4 (Homo sapiens, UniProt P21917); assay: PDSP radioligand binding, D4; conditions: 10 μM
SERT = SERT (Homo sapiens, UniProt P31645); assay: PDSP radioligand binding, SERT; conditions: 10 μM
SERT, sequence (P31645 whole entry): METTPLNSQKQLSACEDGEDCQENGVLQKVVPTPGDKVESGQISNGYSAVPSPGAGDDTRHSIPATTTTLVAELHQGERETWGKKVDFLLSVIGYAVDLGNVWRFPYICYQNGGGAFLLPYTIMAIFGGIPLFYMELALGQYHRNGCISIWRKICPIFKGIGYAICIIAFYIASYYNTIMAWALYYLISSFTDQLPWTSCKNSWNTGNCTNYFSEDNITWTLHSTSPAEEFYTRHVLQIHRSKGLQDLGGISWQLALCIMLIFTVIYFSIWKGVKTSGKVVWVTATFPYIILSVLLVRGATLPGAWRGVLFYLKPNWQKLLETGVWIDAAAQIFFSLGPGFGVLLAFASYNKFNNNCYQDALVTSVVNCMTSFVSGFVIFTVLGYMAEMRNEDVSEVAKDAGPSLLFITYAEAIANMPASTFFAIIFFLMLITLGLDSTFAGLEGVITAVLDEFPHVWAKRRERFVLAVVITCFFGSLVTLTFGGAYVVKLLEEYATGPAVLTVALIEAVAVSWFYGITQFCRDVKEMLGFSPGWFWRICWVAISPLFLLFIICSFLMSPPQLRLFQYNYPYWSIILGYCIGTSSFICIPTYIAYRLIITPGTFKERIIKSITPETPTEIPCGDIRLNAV

H3 = H3 (Homo sapiens, UniProt Q9Y5N1); assay: PDSP radioligand binding, H3; conditions: 10 μM
5HT1B = 5HT1B (Homo sapiens, UniProt P28222); assay: PDSP radioligand binding, 5HT1B; conditions: 10 μM
5HT1B, sequence (P28222 whole entry): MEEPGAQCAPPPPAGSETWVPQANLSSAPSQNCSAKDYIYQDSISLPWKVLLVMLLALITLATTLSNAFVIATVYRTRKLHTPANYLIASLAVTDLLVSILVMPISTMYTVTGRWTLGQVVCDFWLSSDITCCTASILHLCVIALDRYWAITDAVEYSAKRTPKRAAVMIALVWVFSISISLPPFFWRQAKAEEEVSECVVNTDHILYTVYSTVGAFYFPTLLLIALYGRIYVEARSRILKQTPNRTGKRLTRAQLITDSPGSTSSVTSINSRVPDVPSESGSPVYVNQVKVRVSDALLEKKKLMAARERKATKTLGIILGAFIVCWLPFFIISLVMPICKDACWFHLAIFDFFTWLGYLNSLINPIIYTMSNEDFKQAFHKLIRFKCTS

A2B2 = A2B2 (Rattus norvegicus, UniProt P12389+P12390); assay: PDSP radioligand binding, A2B2; conditions: 10 μM
A2B2, sequence (P12389 28-511): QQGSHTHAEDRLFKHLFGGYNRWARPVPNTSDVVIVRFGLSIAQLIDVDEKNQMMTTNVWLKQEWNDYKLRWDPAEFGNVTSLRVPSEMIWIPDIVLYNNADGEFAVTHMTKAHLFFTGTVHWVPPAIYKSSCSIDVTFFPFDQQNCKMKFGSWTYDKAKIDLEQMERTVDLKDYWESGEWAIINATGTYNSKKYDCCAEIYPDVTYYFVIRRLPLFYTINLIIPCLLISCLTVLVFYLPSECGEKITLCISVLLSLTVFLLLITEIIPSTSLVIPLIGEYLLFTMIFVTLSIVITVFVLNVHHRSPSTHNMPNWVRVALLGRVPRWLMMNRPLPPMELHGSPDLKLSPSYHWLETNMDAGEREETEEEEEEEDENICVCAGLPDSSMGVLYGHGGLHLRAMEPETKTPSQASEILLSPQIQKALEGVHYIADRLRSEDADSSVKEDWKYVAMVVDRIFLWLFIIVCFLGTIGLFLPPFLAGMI
A2B2, sequence (P12390 25-500): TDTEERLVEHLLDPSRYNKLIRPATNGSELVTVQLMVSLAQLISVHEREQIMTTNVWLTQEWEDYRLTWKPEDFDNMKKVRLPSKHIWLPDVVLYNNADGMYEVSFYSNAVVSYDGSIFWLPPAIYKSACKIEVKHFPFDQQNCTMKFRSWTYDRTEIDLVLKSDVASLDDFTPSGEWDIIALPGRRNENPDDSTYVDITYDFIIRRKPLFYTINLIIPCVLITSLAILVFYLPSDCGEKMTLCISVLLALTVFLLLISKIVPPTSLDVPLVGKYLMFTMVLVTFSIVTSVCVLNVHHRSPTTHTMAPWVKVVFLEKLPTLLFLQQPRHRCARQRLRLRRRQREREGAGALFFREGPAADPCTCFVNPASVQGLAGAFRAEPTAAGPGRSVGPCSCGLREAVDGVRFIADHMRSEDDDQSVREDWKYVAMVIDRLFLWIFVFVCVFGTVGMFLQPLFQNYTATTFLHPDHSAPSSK

[1] = tested on: mouse spared nerve injury (SNI) model; assay: Mechanical sensitivity; assay type: in vivo
Method in brief: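 Male C57Bl6/J SNI mice, hindpaw mechanical hypersensitivity confirmed 2 weeks post-surgery. Tail-vein IV injection in 100 μL sterile saline (DMSO stock diluted; vehicle DMSO-matched): test compound 10 mg/kg, gabapentin 100 mg/kg, or vehicle, n = 6 each. Blinded von Frey testing (modified up–down) at set time points. Mean ± SEM; two-way ANOVA with Bonferroni post hoc.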

Alpha1c = assay: PDSP radioligand binding, Alpha1c; conditions: 10 μM
M5 = M5 (Homo sapiens, UniProt P08912); assay: PDSP radioligand binding, M5; conditions: 10 μM
M5, sequence (P08912 whole entry): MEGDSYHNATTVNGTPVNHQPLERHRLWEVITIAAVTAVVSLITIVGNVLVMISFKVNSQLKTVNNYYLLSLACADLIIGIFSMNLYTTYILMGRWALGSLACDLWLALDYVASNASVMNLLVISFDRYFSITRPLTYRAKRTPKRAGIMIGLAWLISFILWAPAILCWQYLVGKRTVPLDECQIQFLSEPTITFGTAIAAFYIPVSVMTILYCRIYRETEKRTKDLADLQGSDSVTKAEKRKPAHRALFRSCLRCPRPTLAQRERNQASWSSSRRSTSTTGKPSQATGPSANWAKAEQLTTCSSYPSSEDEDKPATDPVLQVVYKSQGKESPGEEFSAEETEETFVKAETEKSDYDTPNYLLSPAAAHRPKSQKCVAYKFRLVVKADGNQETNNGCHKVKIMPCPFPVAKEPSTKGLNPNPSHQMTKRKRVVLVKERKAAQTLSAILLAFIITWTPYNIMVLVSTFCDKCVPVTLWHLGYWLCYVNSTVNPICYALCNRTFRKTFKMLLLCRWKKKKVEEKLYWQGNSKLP

5HT1e = 5HT1e (Homo sapiens, UniProt P28566); assay: PDSP radioligand binding, 5HT1e; conditions: 10 μM
5HT1e, sequence (P28566 whole entry): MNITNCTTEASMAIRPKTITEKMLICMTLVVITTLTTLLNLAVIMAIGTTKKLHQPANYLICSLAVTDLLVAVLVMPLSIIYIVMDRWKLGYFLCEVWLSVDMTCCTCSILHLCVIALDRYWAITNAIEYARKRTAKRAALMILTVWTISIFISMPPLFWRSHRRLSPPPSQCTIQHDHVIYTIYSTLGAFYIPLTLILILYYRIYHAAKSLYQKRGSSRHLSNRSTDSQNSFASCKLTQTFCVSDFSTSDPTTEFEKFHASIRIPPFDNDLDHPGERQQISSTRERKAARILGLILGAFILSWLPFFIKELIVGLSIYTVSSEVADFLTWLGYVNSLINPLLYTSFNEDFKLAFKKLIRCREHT

5HT2C = 5HT2C (Homo sapiens, UniProt P28335); assay: PDSP radioligand binding, 5HT2C; conditions: 10 μM
5HT2C, sequence (P28335 33-458): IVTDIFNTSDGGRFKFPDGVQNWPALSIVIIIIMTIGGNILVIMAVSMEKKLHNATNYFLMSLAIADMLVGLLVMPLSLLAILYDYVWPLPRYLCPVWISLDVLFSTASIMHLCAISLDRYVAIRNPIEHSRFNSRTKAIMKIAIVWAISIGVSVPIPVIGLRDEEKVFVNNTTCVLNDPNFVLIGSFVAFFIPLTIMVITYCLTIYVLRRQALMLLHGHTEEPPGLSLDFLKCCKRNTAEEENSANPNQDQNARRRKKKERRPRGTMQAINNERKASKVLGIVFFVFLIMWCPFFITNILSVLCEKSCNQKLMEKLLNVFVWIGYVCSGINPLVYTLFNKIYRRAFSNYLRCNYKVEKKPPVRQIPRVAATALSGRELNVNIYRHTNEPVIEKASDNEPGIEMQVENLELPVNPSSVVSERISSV

NMDA = assay: PDSP radioligand binding, NMDA
Beta3 = Beta3 (Homo sapiens, UniProt P13945); assay: PDSP radioligand binding, Beta3; conditions: 10 μM
KOR = KOR (Homo sapiens, UniProt P41145); assay: PDSP radioligand binding, KOR
KOR, sequence (P41145 whole entry): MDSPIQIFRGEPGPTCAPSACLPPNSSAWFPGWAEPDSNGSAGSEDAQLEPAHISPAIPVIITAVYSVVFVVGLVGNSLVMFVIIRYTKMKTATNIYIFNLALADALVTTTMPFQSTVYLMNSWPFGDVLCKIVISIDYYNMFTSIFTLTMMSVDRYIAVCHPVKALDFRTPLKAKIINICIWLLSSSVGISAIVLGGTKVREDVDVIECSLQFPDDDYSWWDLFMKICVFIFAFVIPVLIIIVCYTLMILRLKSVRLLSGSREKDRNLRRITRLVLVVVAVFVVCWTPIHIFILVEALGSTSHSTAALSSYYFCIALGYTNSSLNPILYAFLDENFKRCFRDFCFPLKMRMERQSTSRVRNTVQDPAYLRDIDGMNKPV

5HT3 = 5HT3 (Homo sapiens, UniProt P46098); assay: PDSP radioligand binding, 5HT3; conditions: 10 μM
5HT3, sequence (P46098 24-478): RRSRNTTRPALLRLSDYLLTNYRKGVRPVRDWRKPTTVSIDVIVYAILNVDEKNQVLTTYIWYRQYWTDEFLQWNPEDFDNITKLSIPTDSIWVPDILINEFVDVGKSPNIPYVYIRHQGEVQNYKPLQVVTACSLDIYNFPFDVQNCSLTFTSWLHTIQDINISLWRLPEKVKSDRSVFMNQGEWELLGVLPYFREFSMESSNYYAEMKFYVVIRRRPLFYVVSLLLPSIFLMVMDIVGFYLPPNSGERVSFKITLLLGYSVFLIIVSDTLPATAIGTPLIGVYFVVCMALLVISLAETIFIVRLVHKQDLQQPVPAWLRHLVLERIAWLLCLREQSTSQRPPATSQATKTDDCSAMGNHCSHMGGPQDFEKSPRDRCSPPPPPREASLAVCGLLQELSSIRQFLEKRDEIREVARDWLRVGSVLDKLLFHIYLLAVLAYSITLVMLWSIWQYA

PBR, sequence (P16257 whole entry): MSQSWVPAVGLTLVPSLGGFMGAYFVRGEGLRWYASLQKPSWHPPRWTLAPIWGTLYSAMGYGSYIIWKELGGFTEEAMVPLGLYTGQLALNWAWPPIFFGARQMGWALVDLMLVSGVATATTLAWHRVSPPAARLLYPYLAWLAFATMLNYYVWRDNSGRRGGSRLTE
5HT2B, sequence (P41595 whole entry): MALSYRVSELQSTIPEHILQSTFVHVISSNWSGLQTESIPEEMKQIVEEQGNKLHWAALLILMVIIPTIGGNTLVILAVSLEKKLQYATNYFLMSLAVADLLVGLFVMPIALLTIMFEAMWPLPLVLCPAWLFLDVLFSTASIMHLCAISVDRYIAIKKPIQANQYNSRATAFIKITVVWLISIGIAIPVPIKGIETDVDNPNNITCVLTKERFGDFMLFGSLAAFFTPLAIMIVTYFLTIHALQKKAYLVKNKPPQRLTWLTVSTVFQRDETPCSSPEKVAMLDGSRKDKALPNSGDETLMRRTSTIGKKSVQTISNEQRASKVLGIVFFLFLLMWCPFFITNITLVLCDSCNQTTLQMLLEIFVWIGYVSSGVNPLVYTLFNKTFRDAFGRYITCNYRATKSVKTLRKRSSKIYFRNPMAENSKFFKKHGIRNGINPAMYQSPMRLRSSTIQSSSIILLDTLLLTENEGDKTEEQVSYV

**Q.** With `OCCCN1CCCC2CC1c1cc(-c3ccc(C(F)(F)F)cc3)ccc12` (racemic) [UKH-1114, (±)-9-(4-(Trifluoromethyl)phenyl)-3,4,5,6-tetrahydro-1,6-methanobenzo[c]azocin-2(1H)-yl)propan-1-ol] as the molecule, how does the “inhibition of radioligand binding (Ki column, footnote a)” value (shortened to “inhibition of radioligand binding”) (PBR) read?
**A.** Its value is “^a (<50% inhibition of radioligand binding at 10 μM)”.

**Q.** And the “inhibition of radioligand binding” value (Alpha1d)?
**A.** The value was “^a (<50% inhibition of radioligand binding at 10 μM)”.

**Q.** And the “inhibition of radioligand binding” value (5HT2B)?
**A.** Its value is “^a (<50% inhibition of radioligand binding at 10 μM)”.

**Q.** What about the “inhibition of radioligand binding” value (A4B4) of the same molecule?
**A.** The value was “^a (<50% inhibition of radioligand binding at 10 μM)”.

**Q.** And the “inhibition of radioligand binding” value (D4)?
**A.** Its value is “^a (<50% inhibition of radioligand binding at 10 μM)”.

**Q.** And the “inhibition of radioligand binding” value (SERT)?
**A.** Its value is “^a (<50% inhibition of radioligand binding at 10 μM)”.

**Q.** And the “inhibition of radioligand binding” value (H3)?
**A.** The value was “^a (<50% inhibition of radioligand binding at 10 μM)”.

**Q.** And the “inhibition of radioligand binding” value (5HT1B)?
**A.** The value was “^a (<50% inhibition of radioligand binding at 10 μM)”.

**Q.** What about the “inhibition of radioligand binding” value (A2B2) of the same molecule?
**A.** The value was “^a (<50% inhibition of radioligand binding at 10 μM)”.

**Q.** What about the “effect on SNI-induced mechanical hypersensitivity” value ([1]; IV 10 mg/kg) of the same molecule?
**A.** The value was “complete reversal of mechanical hypersensitivity”.

**Q.** And the “duration of relief of mechanical hypersensitivity” value ([1]; systemic 10 mg/kg)?
**A.** Its value is 48 h.

**Q.** What about the “peak magnitude of effect compared with gabapentin” value ([1]; systemic 10 mg/kg vs gabapentin 100 mg/kg) of the same molecule?
**A.** Its value is “equivalent to 100 mg/kg gabapentin”.

**Q.** And the “inhibition of radioligand binding” value (Alpha1c)?
**A.** The value was “^a (<50% inhibition of radioligand binding at 10 μM)”.

**Q.** And the “inhibition of radioligand binding” value (M5)?
**A.** The value was “^a (<50% inhibition of radioligand binding at 10 μM)”.

**Q.** What about the “inhibition of radioligand binding” value (5HT1e) of the same molecule?
**A.** The value was “^a (<50% inhibition of radioligand binding at 10 μM)”.

**Q.** What about the “inhibition of radioligand binding” value (5HT2C) of the same molecule?
**A.** The value was “^a (<50% inhibition of radioligand binding at 10 μM)”.

**Q.** What about the pKi (NMDA) of the same molecule?
**A.** Its pKi is 5.17.

**Q.** And the “inhibition of radioligand binding” value (Beta3)?
**A.** The value was “^a (<50% inhibition of radioligand binding at 10 μM)”.

**Q.** And the pKi (KOR)?
**A.** Its pKi is 5.86.

**Q.** And the “inhibition of radioligand binding” value (5HT3)?
**A.** Its value is “^a (<50% inhibition of radioligand binding at 10 μM)”.
